A selection: hits, their analogues and other compounds. The true share with any hit is near 1.9%.
PP5 inh: PP5 (human) phosphatase inhibition; AID 1987; 320,000 compounds, 0.18% hits; purified PP5c, OMFP substrate fluorescence; inhibition, % at 6.7 µM;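 active = inhibition above the campaign's mean inhibition across all tested compounds plus 3 SD, cut at about 9.5% in these data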
Target sequence (P53041 whole entry, looked up): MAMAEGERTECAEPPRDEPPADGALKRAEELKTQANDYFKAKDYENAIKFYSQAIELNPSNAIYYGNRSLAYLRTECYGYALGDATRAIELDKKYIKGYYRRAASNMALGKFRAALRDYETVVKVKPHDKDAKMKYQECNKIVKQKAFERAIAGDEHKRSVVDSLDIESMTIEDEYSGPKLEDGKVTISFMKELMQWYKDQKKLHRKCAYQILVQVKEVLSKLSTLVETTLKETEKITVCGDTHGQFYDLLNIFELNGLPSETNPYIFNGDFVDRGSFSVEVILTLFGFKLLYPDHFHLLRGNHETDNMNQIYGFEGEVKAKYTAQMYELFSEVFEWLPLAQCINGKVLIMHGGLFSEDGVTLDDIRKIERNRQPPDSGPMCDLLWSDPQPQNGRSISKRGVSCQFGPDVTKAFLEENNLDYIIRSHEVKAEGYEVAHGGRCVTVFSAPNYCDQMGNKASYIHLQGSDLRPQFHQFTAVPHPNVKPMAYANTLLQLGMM
LMPTP block: LMPTP (human) inhibition; P24666; recombinant LMPTP-A, OMFP fluorogenic substrate, fluorescence intensity; inhibition, % at 20 µM; 360,000 compounds, 0.22% hits; AID 651560;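 active = compounds that cut the enzyme signal by at least half of the control window in the single-dose screen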
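Assay system: LMPTP-A enzyme. Input: 0.625 nM LMPTP-A final. Probe or stimulus: 400 µM OMFP. Compound dosing: single 20 µM dose. Schedule: 50 min dark incubation at room temperature. Detection: fluorescence intensity of OMFP turnover product. Read-out: percent inhibition versus substrate-only and uninhibited controls. Benchmarks: no-enzyme low control, uninhibited high control.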
STEP block: inhibitors of human striatal-enriched phosphatase STEP; AID 588621; recombinant STEP, OMFP fluorogenic substrate, fluorescence; P54829; 360,000 compounds, 0.25% hits; inhibition, % at 20 µM;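 active = inhibition at 20 µM, scaled per plate between control wells, above about 37%, limit read from the data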
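System: STEP (striatal-enriched tyrosine phosphatase) enzyme, cell-free; medium: Bis-Tris pH 6.0 buffer with DTT, detergent; dosing: 20 µM, 1% DMSO; times: reaction 20 min, ambient temperature; detection: fluorescence, 480/540 nm; read-out basis: normalized % inhibition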
Scp1 inh: Scp-1 (human) phosphatase inhibition; Q9GZU7; Recombinant Scp1, phosphopeptide, malachite green phosphate absorbance; inhibition, % at 20 µM; 340,000 compounds, 0.88% hits;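 active = inhibition above about 50% at 20 µM, limit read from the data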
Target sequence (Q9GZU7 76-261 limits assumed): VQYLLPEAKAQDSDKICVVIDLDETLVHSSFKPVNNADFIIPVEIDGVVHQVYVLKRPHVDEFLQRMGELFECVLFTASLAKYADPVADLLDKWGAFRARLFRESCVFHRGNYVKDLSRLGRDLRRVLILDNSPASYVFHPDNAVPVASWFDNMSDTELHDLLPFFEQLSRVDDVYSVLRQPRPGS
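System: truncated SCP-1 phosphatase (76-261aa); medium: Tris acetate buffer pH 5.5 with MgCl2 and Tween-20; incubation: 45 min room-temperature reaction, 5 min colour, 30 min stabiliser; compound: single 20 µM dose, 1% DMSO; reagent: Phosphorylated 17-residue peptide substrate; read-out: % inhibition at 20 µM; technique: colorimetric free-phosphate detection, absorbance 630 nm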
PP1 inh: PP1-alpha (human) inhibition in PP5 counter-screen; AID 2235; P62136; 320,000 compounds, 0.9% hits; inhibition, % at 6.7 µM; purified PP1alpha, OMFP fluorescence;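 active = inhibition above the mean inhibition of all tested compounds plus 3 SD, computed separately for each screening campaign, cut at about 15% in these data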
Large screens that a line does not name were inactive; ! = not active in a repeat.

Cc1cccc(OCCCN2C(=O)C(=O)c3cc(C)ccc32)c1	PP1 inh 16
Oc1cc2c(cc1O)C1c3ccc(O)c(O)c3OCC1(O)C2 (stereo not drawn)	Scp1 inh 60.9
Cc1ccc(C(=O)C2=C(O)C(=O)N(Cc3cccnc3)C2c2ccc(Cl)cc2)o1 (stereo not drawn)	PP1 inh 16
COc1ccc(N2CCN(C(C)C(=O)N(C)Cc3ccccc3)CC2)cc1 (stereo not drawn)	none
Cc1nc(S/C(=C\c2ccc(-c3ccc(C(=O)O)c(Cl)c3)o2)C(=O)O)n[nH]1	Scp1 inh 83.4 (no result: PP5 inh, PP1 inh)
O=C(Nc1ccc2c(c1)C(=O)NC2=O)c1ccccc1	none
Cc1ccc(S(=O)(=O)N2CCN(S(=O)(=O)c3ccc(C)cc3)C2c2ccccc2)cc1	none
Cc1cc2cc(CNC(=O)Nc3cccc(Cl)c3)ccc2n1C	PP1 inh 16
O=C(Nc1nc2c(Br)cc(Br)cc2c(=O)s1)c1ccco1	Scp1 inh 93
O=C(O)c1ccc2c(=O)n(Cc3ccccc3)c(SCc3ccc([N+](=O)[O-])cc3)nc2c1	PP1 inh 18.1
O=C(c1ccc(=O)oc1)N1CCOCC1	Scp1 inh 76.5
CCOc1cc(/C=C/c2cccc[n+]2C)ccc1OCC(=O)Nc1ccc(C)cc1	none
Cc1[nH]c(=O)c(C#N)cc1-c1csc(-c2ccccc2)n1	LMPTP block 60.4
COc1ccc(S(=O)(=O)N(C)C[C@H]2Oc3ccc(NC(=O)NC(C)C)cc3C(=O)N([C@H](C)CO)C[C@@H]2C)cc1	none (no result: PP5 inh, PP1 inh)
COc1ccc(NS(=O)(=O)c2cccc(C(=O)N/N=C/c3ccc4c(c3)OCCO4)c2)cc1	PP1 inh 16.9
CCOC(=O)C1=CCN(S(=O)(=O)c2cccc(Cl)c2)C1c1cccc(F)c1 (stereo not drawn)	none (no result: PP5 inh, Scp1 inh, PP1 inh)
Cc1nnc(SCC(=O)Nc2ccc3c4c(cccc24)CC3)n1C	none
Cc1cc(C)nc(NC(=O)CN2C(=O)c3ccccc3C2=O)n1	none
O=c1cc(O)nc(SCc2ccccc2)n1-c1ccccc1	PP1 inh 16.8!
CN(C)c1ccc(/C=C/c2nc3ccccc3c(=O)n2-c2ccc(C(=O)O)cc2)cc1	Scp1 inh 64.1
CCCCN(CCCC)c1ccc(C(=O)c2ccccc2C(=O)O)c(O)c1	PP1 inh 17
CCCC(=O)Nc1ccc2oc(-c3ccncc3)nc2c1	none
CCOC(=O)C1(Cc2cccc(OC)c2)CCN(Cc2ccc(OC)c(OC)c2)CC1	none
CC1CC(C)C(=NNC(N)=O)C(C(O)CC2CCC(=O)NC2=O)C1 (stereo not drawn)	none (no result: PP5 inh, PP1 inh)
Oc1c(C(c2cccs2)N2CCN(c3ccccc3)CC2)ccc2cccnc12 (stereo not drawn)	PP1 inh 19 (no result: LMPTP block, STEP block, Scp1 inh)
Cn1nccc1-c1ccc(C(=O)NCc2ccc(Cl)cc2)c2occc12	none (no result: PP5 inh, Scp1 inh, PP1 inh)
CCc1sc(C(=O)NC(C)C2CCCO2)cc1Br (stereo not drawn)	none
Cc1ccc(O)c(C(=O)c2cc(C#N)c(=O)n(Cc3ccccc3)c2)c1	none
O=C(OC[C@H]1O[C@@H](OC(=O)c2cc(O)c(O)c(OC(=O)c3cc(O)c(O)c(O)c3)c2)[C@H](OC(=O)c2cc(O)c(O)c(OC(=O)c3cc(O)c(O)c(O)c3)c2)[C@@H](OC(=O)c2cc(O)c(O)c(OC(=O)c3cc(O)c(O)c(O)c3)c2)[C@@H]1OC(=O)c1cc(O)c(O)c(OC(=O)c2cc(O)c(O)c(O)c2)c1)c1cc(O)c(O)c(OC(=O)c2cc(O)c(O)c(O)c2)c1	PP1 inh 82 (no result: LMPTP block, STEP block, Scp1 inh)
C=C(C)C(=O)Nc1cccc(C2=NOC3(C2)C[C@H](C(N)=O)N(C(=O)CC)C3)c1 (stereo partly drawn)	Scp1 inh 64
COC(=O)c1ccccc1NC(=O)COC(=O)/C=C/c1ccco1	none
COc1cc([C@H]2c3[nH]c4ccccc4c3C[C@H]3C(=O)N4[C@@H](c5cc(OC)c(OC)c(OC)c5)c5[nH]c6ccccc6c5C[C@H]4C(=O)N23)cc(OC)c1OC	none
CCN1CCc2c(sc(N)c2C#N)C1	none
O=S(=O)(c1ccccc1)c1nnn2c1nc(NC1CCN(Cc3ccccc3)CC1)c1ccccc12	LMPTP block 65.5
Cc1ccc(-n2sc3ccccc3c2=O)cc1S(=O)(=O)N1CCCCC1	Scp1 inh 96.8
NS(=O)(=O)c1ccc(N=Nc2ccc(=O)[nH]c2O)cc1	STEP block 85, Scp1 inh 86
Cc1c(C(=O)NCCN2CCCC(O)C2)oc2c(F)cccc12 (stereo not drawn)	none
COc1ccc(O)c(/C=N/NC(=O)c2ccc(OCc3cccc(Br)c3)cc2)c1	Scp1 inh 95.8
O=C(CC1S/C(=N/N=C/c2cccs2)NC1=O)Nc1ccc(Cl)cc1 (stereo not drawn)	PP1 inh 17.0
Cn1cnnc1SCNC(=O)C(F)(F)F	none
Cc1ccc(S(=O)(=O)N2CCCC(C(=O)N3CCN(c4ccccc4)CC3)C2)cc1 (stereo not drawn)	none
Cc1ccc(NC(=O)CN2C(=O)S/C(=C/c3ccc(-c4cc(C(=O)O)ccc4C)o3)C2=O)cc1C	Scp1 inh 72.5
CCC(c1n[nH]c(=S)n1-c1ccccc1)N(C)C (stereo not drawn)	none
CCOC(=O)N1CCN(C(=O)C2CC(c3ccccc3OC)=NO2)CC1 (stereo not drawn)	none
Cc1ccc(F)cc1NC(=O)C1CCCN(c2ncccn2)C1 (stereo not drawn)	none
COc1ccc(S(=O)(=O)N(C)C)cc1NC(=O)C1CCN(c2ncnc3sc(C)c(C)c23)CC1	none (no result: PP5 inh, PP1 inh)
O=C(Nc1nccs1)c1ccc(CSc2ccccc2)o1	LMPTP block 48.5
Cc1nc(SCC(=O)NCc2ccco2)c2c3c(sc2n1)CCCC3	none
O=C(O)C1CC(=O)N(CCc2c[nH]c3ccccc23)C1 (stereo not drawn)	none
O=C(CSc1nnc(-c2cccnc2)n1-c1ccccc1)N1CCN(c2ccc(F)cc2)CC1	none
CC(=C\C(=O)O)/C(=C/c1ccc(C)o1)C(=O)O	Scp1 inh 55.7
N#Cc1c(NC(=O)c2ccccc2Cl)n(Cc2ccccc2)c2nc3ccccc3nc12	PP1 inh 22
Cc1ccc(-c2ccc(/C=C3\C(=O)ON=C3c3ccccc3)o2)c([N+](=O)[O-])c1	PP1 inh 17
Cc1c(OCC(=O)N[C@@H](CSCc2ccccc2)C(=O)O)ccc2c3c(c(=O)oc12)CCC3	none (no result: PP5 inh, PP1 inh)
COC(=O)c1c(NC(=O)CN2C(=O)NC3(CCc4ccccc4C3)C2=O)sc2c1CCCCC2 (stereo not drawn)	PP1 inh 15
C/C(=N\NC(=O)c1cc2ccccc2cc1O)c1cc2ccccc2o1	Scp1 inh 90.2
